# According to ChEMBL document CHEMBL3870325 (Bioorg Med Chem, 2017):
# How the values were obtained:
# [1] = molecular target: T1, Epidermal growth factor receptor (Homo sapiens, UniProt P00533)
# Histone deacetylase 1 = Histone deacetylase 1 (Homo sapiens, UniProt Q13547); experiment: Inhibition of HDAC1 (unknown origin) using acetylated peptide substrate preincubated for 15 mins followed by substrate addition measured after 60 mins by fluorescence analysis
# cells [2] = assay type: functional, cell-based; conditions: Homo sapiens, BT-474, 48 h
# [3] = molecular target: T2, Receptor tyrosine-protein kinase erbB-2 (Homo sapiens, UniProt P04626); experiment: Inhibition of HER2 (unknown origin) assessed as remaining ATP level measured after 15 mins by luminescence analysis
# Summary of the method: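 Kinase run as a contracted HTRF assay. Compounds in 3-fold dilution in 2.5% DMSO/kinase buffer, mixed with kinase and substrate, preincubated 15 min at RT. ATP added to start, reaction 30 min at RT. Stopped with Streptavidin-XL665 plus europium-cryptate TK antibody (1:100). Excitation 320 nm, 665/615 nm emission ratio. IC50 from inhibition curves, results from 2 assays.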
# cells [4] = assay type: functional, cell-based; conditions: Homo sapiens, A549, 48 h
# [5] = molecular target: T3, Protein deacetylase HDAC6 (Homo sapiens, UniProt Q9UBN7); experiment: Inhibition of HDAC6 (unknown origin) using acetylated peptide substrate preincubated for 15 mins followed by substrate addition measured after 60 mins by fluorescence analysis
# T3 sequence (Q9UBN7 whole entry): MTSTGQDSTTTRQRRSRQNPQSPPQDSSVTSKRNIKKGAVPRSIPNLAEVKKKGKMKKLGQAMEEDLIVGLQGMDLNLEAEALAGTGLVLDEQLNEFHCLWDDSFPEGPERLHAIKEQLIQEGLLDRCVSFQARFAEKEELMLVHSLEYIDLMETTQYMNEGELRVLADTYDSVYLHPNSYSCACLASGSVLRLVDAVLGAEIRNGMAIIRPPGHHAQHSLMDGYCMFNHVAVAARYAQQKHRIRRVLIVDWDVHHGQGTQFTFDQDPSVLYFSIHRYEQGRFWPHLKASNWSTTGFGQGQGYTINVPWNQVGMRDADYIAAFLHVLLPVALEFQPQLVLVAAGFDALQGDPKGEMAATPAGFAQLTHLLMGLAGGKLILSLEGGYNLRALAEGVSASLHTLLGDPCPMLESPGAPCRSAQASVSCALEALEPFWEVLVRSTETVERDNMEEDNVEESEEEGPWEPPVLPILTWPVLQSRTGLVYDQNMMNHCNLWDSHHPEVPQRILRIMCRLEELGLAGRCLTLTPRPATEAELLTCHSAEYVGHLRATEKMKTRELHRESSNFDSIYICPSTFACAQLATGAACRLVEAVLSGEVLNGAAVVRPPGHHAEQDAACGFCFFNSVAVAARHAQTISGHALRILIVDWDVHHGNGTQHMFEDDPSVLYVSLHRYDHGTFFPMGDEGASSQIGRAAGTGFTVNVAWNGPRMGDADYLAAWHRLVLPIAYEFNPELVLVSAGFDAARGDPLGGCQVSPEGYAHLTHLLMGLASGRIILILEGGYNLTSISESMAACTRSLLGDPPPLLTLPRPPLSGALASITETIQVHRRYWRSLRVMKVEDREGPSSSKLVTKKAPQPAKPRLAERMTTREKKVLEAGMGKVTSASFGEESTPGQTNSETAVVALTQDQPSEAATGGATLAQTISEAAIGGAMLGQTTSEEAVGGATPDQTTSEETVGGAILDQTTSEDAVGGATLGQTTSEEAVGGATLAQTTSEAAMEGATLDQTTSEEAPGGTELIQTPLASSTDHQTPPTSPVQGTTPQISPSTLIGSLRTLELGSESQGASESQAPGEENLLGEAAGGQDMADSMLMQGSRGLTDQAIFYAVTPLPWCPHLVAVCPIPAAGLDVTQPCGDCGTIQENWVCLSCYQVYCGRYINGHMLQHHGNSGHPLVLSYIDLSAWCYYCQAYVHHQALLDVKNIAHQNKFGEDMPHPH
# [6] = molecular target: T2, Receptor tyrosine-protein kinase erbB-2; experiment: Inhibition of HER2 (unknown origin)
# Summary of the method: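 Homogeneous time-resolved fluorescence kinase assay. Compounds were 3-fold serially diluted in 2.5% DMSO/kinase buffer and preincubated with kinase and substrate for 15 min at RT. ATP started the reaction, which ran 30 min at RT and was stopped with Streptavidin-XL665 plus TK antibody europium cryptate. Read at 320 nm excitation, 665/615 nm emission ratio. IC50 from inhibition curves; two separate assays.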
# [7] = molecular target: T1, Epidermal growth factor receptor; experiment: Inhibition of EGFR (unknown origin)
# Summary of the method: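 HTRF kinase assay. Compounds were serially diluted 3-fold in 2.5% DMSO/kinase buffer, then mixed with kinase and substrate and preincubated 15 min at RT. The reaction was started with ATP and run 30 min at RT. It was stopped with Streptavidin-XL665 and TK antibody europium cryptate. Read at ex 320 nm, em 665/615 nm ratio. IC50 from inhibition curves; 2 separate assays.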
# [8] = Inhibition of HDAC in human HeLa cell nuclear extract using COLOR DE LYS as substrate by fluorometric analysis; assay type: cell-free
# Chain of Histone deacetylase 1 (Q13547 whole entry): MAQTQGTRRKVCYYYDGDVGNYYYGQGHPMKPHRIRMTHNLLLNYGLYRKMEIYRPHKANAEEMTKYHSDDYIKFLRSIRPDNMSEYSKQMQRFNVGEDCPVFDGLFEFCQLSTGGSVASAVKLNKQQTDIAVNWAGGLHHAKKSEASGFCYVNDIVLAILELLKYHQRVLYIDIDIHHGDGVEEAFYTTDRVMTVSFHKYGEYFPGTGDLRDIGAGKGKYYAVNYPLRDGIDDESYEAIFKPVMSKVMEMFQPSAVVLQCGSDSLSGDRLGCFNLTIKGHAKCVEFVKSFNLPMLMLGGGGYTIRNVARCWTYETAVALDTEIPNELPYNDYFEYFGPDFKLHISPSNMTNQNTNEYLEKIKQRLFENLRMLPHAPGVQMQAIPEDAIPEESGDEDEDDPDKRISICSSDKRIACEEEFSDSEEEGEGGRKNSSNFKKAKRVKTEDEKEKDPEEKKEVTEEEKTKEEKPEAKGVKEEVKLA
# T2 sequence (P04626 whole entry): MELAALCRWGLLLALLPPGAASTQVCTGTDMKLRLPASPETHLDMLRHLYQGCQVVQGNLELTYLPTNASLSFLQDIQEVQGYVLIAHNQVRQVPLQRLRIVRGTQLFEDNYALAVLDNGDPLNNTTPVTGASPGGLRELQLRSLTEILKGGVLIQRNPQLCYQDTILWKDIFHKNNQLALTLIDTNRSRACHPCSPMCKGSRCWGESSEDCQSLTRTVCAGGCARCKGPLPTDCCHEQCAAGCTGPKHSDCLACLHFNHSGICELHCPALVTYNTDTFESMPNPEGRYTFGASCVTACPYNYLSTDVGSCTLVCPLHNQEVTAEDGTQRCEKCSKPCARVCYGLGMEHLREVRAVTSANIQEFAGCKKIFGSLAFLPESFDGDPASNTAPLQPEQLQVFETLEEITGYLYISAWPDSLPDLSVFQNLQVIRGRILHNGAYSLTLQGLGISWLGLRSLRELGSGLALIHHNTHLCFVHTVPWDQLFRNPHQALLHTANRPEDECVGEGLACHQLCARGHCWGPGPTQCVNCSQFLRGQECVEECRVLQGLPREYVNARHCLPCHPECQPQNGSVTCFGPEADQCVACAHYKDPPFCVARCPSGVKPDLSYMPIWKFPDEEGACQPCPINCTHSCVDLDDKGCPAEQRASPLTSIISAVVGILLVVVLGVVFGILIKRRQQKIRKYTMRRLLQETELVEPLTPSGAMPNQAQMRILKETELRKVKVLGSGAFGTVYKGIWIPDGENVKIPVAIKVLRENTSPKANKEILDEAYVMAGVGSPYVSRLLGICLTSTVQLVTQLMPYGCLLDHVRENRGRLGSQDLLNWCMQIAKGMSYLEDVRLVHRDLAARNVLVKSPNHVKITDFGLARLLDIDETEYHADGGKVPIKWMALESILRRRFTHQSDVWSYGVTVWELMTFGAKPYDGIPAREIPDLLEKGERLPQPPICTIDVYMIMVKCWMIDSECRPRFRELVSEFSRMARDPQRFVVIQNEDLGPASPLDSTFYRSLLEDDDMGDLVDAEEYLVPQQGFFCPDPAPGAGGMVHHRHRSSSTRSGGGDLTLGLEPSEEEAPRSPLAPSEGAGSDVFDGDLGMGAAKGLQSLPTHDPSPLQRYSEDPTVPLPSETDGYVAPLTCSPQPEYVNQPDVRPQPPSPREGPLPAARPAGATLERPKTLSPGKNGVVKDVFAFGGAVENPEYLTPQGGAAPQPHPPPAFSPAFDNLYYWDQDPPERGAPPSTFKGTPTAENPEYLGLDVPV
# T1 sequence (P00533 whole entry): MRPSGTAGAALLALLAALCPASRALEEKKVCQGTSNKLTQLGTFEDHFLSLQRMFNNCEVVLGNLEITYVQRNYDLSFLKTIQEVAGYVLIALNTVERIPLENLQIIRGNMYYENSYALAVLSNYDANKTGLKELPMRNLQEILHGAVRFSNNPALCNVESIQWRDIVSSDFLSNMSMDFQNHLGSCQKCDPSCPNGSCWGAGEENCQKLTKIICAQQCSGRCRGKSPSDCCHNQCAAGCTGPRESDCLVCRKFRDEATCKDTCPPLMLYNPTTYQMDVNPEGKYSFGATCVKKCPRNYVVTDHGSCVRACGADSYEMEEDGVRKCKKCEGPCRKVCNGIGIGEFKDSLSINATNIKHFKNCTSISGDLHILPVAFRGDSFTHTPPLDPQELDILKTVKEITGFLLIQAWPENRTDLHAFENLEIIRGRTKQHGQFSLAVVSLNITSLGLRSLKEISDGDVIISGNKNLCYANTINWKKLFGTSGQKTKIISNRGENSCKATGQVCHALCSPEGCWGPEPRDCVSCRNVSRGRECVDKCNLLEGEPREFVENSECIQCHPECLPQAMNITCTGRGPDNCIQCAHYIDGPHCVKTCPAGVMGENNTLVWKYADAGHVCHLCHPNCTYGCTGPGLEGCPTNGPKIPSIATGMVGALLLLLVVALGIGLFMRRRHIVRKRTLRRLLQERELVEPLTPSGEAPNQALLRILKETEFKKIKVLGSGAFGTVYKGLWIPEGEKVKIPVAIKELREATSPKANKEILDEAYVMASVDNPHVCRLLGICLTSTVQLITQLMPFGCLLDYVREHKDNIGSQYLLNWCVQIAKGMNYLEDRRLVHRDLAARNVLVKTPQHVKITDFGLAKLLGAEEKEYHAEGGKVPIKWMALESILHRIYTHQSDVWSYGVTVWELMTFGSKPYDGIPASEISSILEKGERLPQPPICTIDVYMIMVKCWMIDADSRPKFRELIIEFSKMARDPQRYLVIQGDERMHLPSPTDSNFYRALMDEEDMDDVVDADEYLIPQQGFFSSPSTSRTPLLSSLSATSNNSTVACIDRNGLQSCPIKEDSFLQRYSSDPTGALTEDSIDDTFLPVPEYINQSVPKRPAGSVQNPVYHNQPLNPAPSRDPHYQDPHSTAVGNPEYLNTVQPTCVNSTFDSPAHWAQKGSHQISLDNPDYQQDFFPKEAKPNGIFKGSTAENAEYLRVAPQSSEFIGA
IC50 [1] [nM],IC50 (Histone deacetylase 1) [nM],IC50 (cells [2]) [µM],IC50 [3] [nM],IC50 (cells [4]) [µM],IC50 [5] [nM],IC50 [8] [nM],SMILES,IC50 [6] [nM],IC50 [7] [nM]
4.2,8.3,2.24,16.4,3.68,19.5,–,O=C(CCCCCCn1cc(-c2ccc3ncnc(Nc4ccc(OCc5cccc(F)c5)c(Cl)c4)c3c2)nn1)NO,–,–
5.8,26.6,23.6,> 1000,43.5,18.5,–,COc1cc(Nc2ncnc3ccc(-c4cn(CCCCCC(=O)NO)nn4)cc23)ccc1Oc1ccccc1,–,–
11.6,12.8,4.95,> 1000,13.5,16,–,COc1cc(Nc2ncnc3ccc(-c4cn(CCCCCCC(=O)NO)nn4)cc23)ccc1Oc1ccccc1,–,–
1.9,38.6,2.2,193,> 50,94.2,–,O=C(CCCCCn1cc(-c2ccc3ncnc(Nc4ccc(OCc5cccc(F)c5)c(Cl)c4)c3c2)nn1)NO,–,–

# The next lines start with the molecule.
SMILES,IC50 [1] [nM],IC50 (Histone deacetylase 1) [nM],IC50 (cells [2]) [µM],IC50 [3] [nM],IC50 (cells [4]) [µM],IC50 [5] [nM],IC50 [8] [nM],IC50 [6] [nM],IC50 [7] [nM]
O=C(CCCCCn1cc(-c2ccc3ncnc(Nc4ccc(OCc5nccs5)c(Cl)c4)c3c2)nn1)NO,6.9,7.2,20.6,537,9.96,14.3,–,–,–
O=C(CCCCCCn1cc(-c2ccc3ncnc(Nc4ccc(OCc5nccs5)c(Cl)c4)c3c2)nn1)NO,3.6,5.6,2.88,707,8.79,13.6,–,–,–
C[C@@H]1COC(Nc2ccc3ncnc(Nc4ccc(OCc5nccs5)c(Cl)c4)c3c2)=N1 [VARLITINIB],–,–,–,–,–,–,–,2,7
C#Cc1cccc(Nc2ncnc3cc(OC)c(OCCCCCCC(=O)NO)cc23)c1 [CUDC-101],–,–,–,–,–,–,4.2,–,–
